Laboratory results published in PMC4005387 (MedChemComm, 2014).

Experiments:
KIX H602C = KIX H602C (Mus musculus, UniProt P45481, H602C); assay: LC-MS analysis of labelling of KIX H602C by disulphide fragments; format: binding
In short: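 Tethering reactions of KIX H602C with ten hit disulphide fragments from the FP screen were run at increasing β-ME stringency to compare relative affinities. Mass spectrometry gave the percent of protein carrying each fragment through the disulphide.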

[1] = molecular target: KIX N627C / fluorescently-labeled MLL peptide (Mus musculus, UniProt P45481, N627C); settings: fragment covalently associated with KIX N627C; cited from earlier work
KIX N627C mutant = KIX N627C mutant (Mus musculus, UniProt P45481, N627C); assay: LC-MS Tethering: labelling of KIX N627C by disulphide fragment; format: binding; settings: 5 mM BME, 250 μM fragment
KIX N627C mutant, sequence (P45481 586-665 N627C limits assumed): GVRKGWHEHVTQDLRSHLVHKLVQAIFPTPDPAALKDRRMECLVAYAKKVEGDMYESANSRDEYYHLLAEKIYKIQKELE

KIX N627C / fluorescently-labeled MLL peptide, sequence (P45481 586-665 N627C limits assumed): as above
KIX H602C, sequence (P45481 586-665 H602C limits assumed): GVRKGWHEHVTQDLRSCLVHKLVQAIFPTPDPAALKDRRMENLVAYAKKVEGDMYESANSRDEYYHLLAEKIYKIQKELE

SMILES	percent labelling of KIX (KIX H602C; 5 mM β-ME, KIX H602C, MS)	DR50 (concentration at which 50% of the KIX H602C mutant is bound by the fragment) (KIX H602C; LC-MS dose-response, result in words)	inhibition of MLL binding [1]	percent of KIX N627C mutant labelled (KIX N627C mutant)
CC(=O)Nc1ccc(Cl)c(NC(=O)NCCSSCCN(C)C)c1 [3D4]	~ 70%	lower with the fragment 3D4 than 6D11	–	–
CN(C)CCSSCCC(=O)N1CCC(O)(c2ccc(Cl)c(C(F)(F)F)c2)CC1 [1A10]	–	–	effective inhibitors of MLL binding	82%
COc1ccc2cc([C@H](C)C(=O)NCCSSCCN)ccc2c1 [1C11]	–	–	effective inhibitors of MLL binding	–
